Measured values pooled from the literature.
Each line is one published result; the experiments were not run side by side.
CNR2: Cannabinoid receptor 2 (CNR2, Homo sapiens, UniProt P34972)
HDAC10: Polyamine deacetylase HDAC10 (HDAC10, Homo sapiens, UniProt Q969S8)
MMP2: 72 kDa type IV collagenase (MMP2, Homo sapiens, UniProt P08253)
Trpc6: Short transient receptor potential channel 6 (Trpc6, Mus musculus, UniProt Q61143)
ADRB2: Beta-2 adrenergic receptor (ADRB2, Homo sapiens, UniProt P07550)

target | test | conditions | IC50 | Compound
CNR2 | GTPγS binding, antagonist | cell membranes | 0.32 µM | Cc1c(C(=O)NN2CCCCC2)nc(-c2ccc(Cl)cc2Cl)n1-c1ccc(OS(=O)(=O)CCCC(F)(F)F)cc1
HDAC10 | enzyme activity, inhibitor, fluorescence |  | 2.52 µM | O=C(CCCCCCNC(=O)c1cnc(N(c2ccccc2)c2ccccc2Cl)nc1)NO
MMP2 | enzyme activity, inhibitor |  | > 20 µM | Cn1cc(-c2cc3cc(-c4cc(C(=O)NCc5ccc(C(=O)O)cc5)nn4C)ccc3[nH]2)cn1
Histone-lysine N-methyltransferase SETD7 (SETD7, Homo sapiens, UniProt Q8WTS6) | enzyme activity, inhibitor |  | > 333 µM | CC/C(=C(\c1ccccc1)c1ccc(OCCN(C)C)cc1)c1ccccc1
Trpc6 | calcium signal, fluorescence |  | 4.2 µM | COc1cccc2sc(N(CCN(C)C)C(=O)c3ccc4c(c3)CCCC4)nc12
MMP2 | enzyme activity, inhibitor |  | > 20 µM | Cc1noc(-c2cc3cc(-c4nc(C(=O)NCc5cccnc5)[nH]c4C)ccc3[nH]2)n1
Protein phosphatase methylesterase 1 (Mus musculus, UniProt Q8BVQ5) | enzyme activity, inhibitor |  | 1.3 µM | CCC1(c2ccc(C)cc2)C(=O)N(C(=O)OC(C)C)N1C(=O)OC(C)C (stereo not shown)
Trpc6 | calcium signal, fluorescence |  | 8.8 µM | O=C(c1ccc(Cl)s1)N(CCN1CCCC1)c1nc2ccccc2s1
Casein kinase I isoform alpha (CSNK1A1, Homo sapiens, UniProt P48729) | cell-free assay, inhibitor |  | 2.91 µM | CC(C)(C)n1nc(-c2cnc3cc(OC4CC4)ccc3c2)c(C(N)=O)c1N
MMP2 | enzyme activity, inhibitor |  | > 20 µM | Cc1noc(-c2cc3cc(-c4cc(C(=O)NCc5ccc(C(=O)O)cc5)nn4C)ccc3[nH]2)n1
Protein kinase C epsilon type (PRKCE, Homo sapiens, UniProt Q02156) | enzyme activity, inhibitor |  | 6.31 µM | CN1CCN(c2ccc(Nc3ncc4cc(C#N)c(=O)n(C5CCCC5)c4n3)cc2)CC1
ADRB2 | ligand displacement, radioligand | cell membranes | 37.7 µM | CN1[C@@H]2CC[C@H]1C[C@@H](OC(=O)c1c[nH]c3ccccc13)C2
CNR2 | GTPγS binding, antagonist | cell membranes | 0.4 µM | Cc1ccc(NC(=O)c2nc(-c3ccc(Cl)cc3Cl)n(-c3ccc(OS(=O)(=O)CCC(F)(F)F)cc3)c2C)nc1
ADRB2 | ligand displacement, radioligand | cell membranes | 86.8 µM | CN(C)CCC1(c2ccc(Cl)cc2)Cc2ccccc2C(=O)O1 (stereo not shown)
HDAC10 | enzyme activity, inhibitor |  | 0.43 µM | CCCC[C@H](NC(=O)[C@H](C)c1c(C)[nH]c2ccc(O)cc12)c1ncc(-c2cc3ccccc3nc2OC)[nH]1
Dual specificity protein phosphatase 3 (DUSP3, Homo sapiens, UniProt P51452) | enzyme activity, inhibitor, absorbance | pH 7 | 113 µM | O=C(O)C(=O)CC(=O)c1cccc(N(Cc2ccccc2)Cc2ccccc2)c1
CNR2 | calcium signal, antagonist |  | > 10 µM | O=C(Nc1ccc(Cl)cc1)Nc1cccc(-c2ccc[nH]2)c1
Solute carrier family 22 member 2 (SLC22A2, Homo sapiens, UniProt O15244) | transporter uptake, inhibitor, radiometric | 2 min | 11.6 µM | CCS(=O)(=O)N1CC(CC#N)(n2cc(-c3ncnc4[nH]ccc34)cn2)C1
Aldo-keto reductase family 1 member B1 (Akr1b1, Rattus norvegicus, UniProt P07943) | enzyme activity, inhibitor, absorbance | pH 6.2 | > 50 µM | COc1ccc2nc(/N=C3/NC(=O)C(=Cc4cc(I)c(O)c(OC)c4)S3)sc2c1
